Compounds with a hit are over-represented: about 1.2% of the library has one in this group of screens.
CRFBP-R2 block: CRF-BP/CRF-R2 complex antagonism. HEK293 CRF-R2/CRF-BP, CRF-induced calcium fluorescence. inhibition, % at 11.8 µM. 350,000 compounds, 0.59% hits. AID 588475;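 active = inhibition of the ligand-induced calcium signal above about 50% at the single tested concentration, limit read from the data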
DDE Tn6 FP inh: inhibitors of Tn6 peptide binding to human fibrin DD(E). Fibrin DD(E) TRITC-Tn6 fluorescence polarization displacement. inhibition, % at 8.3 µM. 370,000 compounds, 0.21% hits. AID 720509;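 active = inhibition above a per-campaign cutoff: mean of compounds within control limits plus 3 SD, cut at about 15% in these data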;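 also: 0% = median of all compound wells on the plate and 100% = blocking peptide control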
Target sequence (P02675 whole entry, looked up): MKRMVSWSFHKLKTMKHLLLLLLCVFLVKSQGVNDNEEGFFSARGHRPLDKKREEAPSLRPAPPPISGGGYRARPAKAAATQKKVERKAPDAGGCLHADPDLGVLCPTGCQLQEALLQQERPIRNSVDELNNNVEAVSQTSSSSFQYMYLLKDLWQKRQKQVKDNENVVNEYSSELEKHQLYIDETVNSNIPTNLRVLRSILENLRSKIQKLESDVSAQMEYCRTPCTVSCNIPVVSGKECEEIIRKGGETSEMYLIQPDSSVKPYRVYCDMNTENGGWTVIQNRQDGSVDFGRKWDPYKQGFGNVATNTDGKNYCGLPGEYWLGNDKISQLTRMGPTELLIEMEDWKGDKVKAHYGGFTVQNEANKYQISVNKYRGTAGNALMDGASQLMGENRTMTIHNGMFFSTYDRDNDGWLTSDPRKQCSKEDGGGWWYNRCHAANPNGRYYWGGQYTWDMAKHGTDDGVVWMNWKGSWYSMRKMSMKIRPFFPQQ
CRFBP-R2 agonist: CRF-BP/CRF-R2 complex agonism | HEK293 CRF-R2/CRF-BP, calcium dye fluorescence (FLIPR); percent of saturating CRF peptide response | activation, % at 13.2 µM | 350,000 compounds, 0.46% hits;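 active = activation of at least 50%, plus an integration ratio under a set limit after plate pattern correction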;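 also: plate controls were neutral control wells without compound for no effect and CRF at EC100 for full effect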
DDE Tn7 FP inh: inhibitors of Tn7 peptide binding to human fibrin DD(E) | P02675 | FP displacement of FITC-Tn7 peptide from fibrin DD(E); 0% = median of compound wells per plate | inhibition, % at 8.3 µM | 370,000 compounds, 0.13% hits | AID 720508;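 active = inhibition above the mean of compounds falling within the control limits plus 3 SD of them, cut at about 14% in these data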;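 also: 0% = plate median of compound wells and 100% = 10 µM Aha-Tn7 peptide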
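Also added: labelled Tn7 tracer, 0.1 µM; Assay system: human fibrin DD(E) protein; Amount: 2 µM fibrin DD(E); Schedule: 10 min compound pre-incubation, 3 h probe incubation at room temperature; Repeats: one replicate per compound; Read-out basis: percent inhibition; Measured by: fluorescence polarization of the labelled Tn7 tracer.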
An asterisk follows results filed as active.

How did COc1ccc(C2N(Cc3ccccc3)CC(=O)N2/N=C(\C)c2ccccc2)cc1 (stereo not drawn) do in these assays?
CRFBP-R2 block: 80.7*; DDE Tn6 FP inh: -4.2; CRFBP-R2 agonist: 0.8; DDE Tn7 FP inh: -7.8

What do the screens show for `O=C(Nc1nnc(S(=O)(=O)N2CCCCC2)s1)c1cccc(Br)c1`?
CRFBP-R2 block: 58.5*; CRFBP-R2 agonist: 13.9

What do the screens show for `CO[C@H]1CN(C)C(=O)c2ccc(NS(=O)(=O)c3ccccc3F)cc2OC[C@H](C)NC[C@@H]1C`?
DDE Tn6 FP inh: -3.3; DDE Tn7 FP inh: 2.2

How did Nc1ccc(-c2nc3ccc(N)cc3[nH]2)cc1 do in these assays?
CRFBP-R2 block: 14.4; DDE Tn6 FP inh: -1.1; CRFBP-R2 agonist: 0.2; DDE Tn7 FP inh: -3.8

How did CN1CC=C2C(C#N)=C(N)C(C#N)(C#N)[C@H](c3cccs3)[C@H]2C1 do in these assays?
CRFBP-R2 block: -67.0; CRFBP-R2 agonist: 52.9*

How did O=[N+]([O-])c1ccc(-c2ccc(/C=N/Nc3nc(NCc4ccccc4)nc(N4CCOCC4)n3)o2)cc1 do in these assays?
CRFBP-R2 block: -88.7; DDE Tn6 FP inh: -7.2; CRFBP-R2 agonist: 56.5*; DDE Tn7 FP inh: -6.3

How did Cc1ccccc1C(=O)NNC(=S)NC(=O)c1ccc(Cl)cc1Cl do in these assays?
CRFBP-R2 block: -61.6; DDE Tn6 FP inh: 4.7; CRFBP-R2 agonist: 157.6*; DDE Tn7 FP inh: -5.7

How did COc1ccc(C(CC(=O)Nc2ccc(F)cc2)c2ccccc2)cc1 (stereo not drawn) do in these assays?
CRFBP-R2 block: 52.0*; DDE Tn6 FP inh: -2.5; CRFBP-R2 agonist: 5.4; DDE Tn7 FP inh: 4.2

Results for N#C/C(=N\Nc1ccccc1Cl)C(=O)c1ccccc1 ?
CRFBP-R2 block: 85.1*; DDE Tn6 FP inh: 2.0; CRFBP-R2 agonist: 37.6; DDE Tn7 FP inh: -5.5

What do the screens show for `O=C(N/N=C/c1ccc(O)c(O)c1)c1ccc(CSc2cccc3cccnc23)cc1`?
CRFBP-R2 block: 77.4*; DDE Tn6 FP inh: -11.4; CRFBP-R2 agonist: -1.2; DDE Tn7 FP inh: -8.7

Results for COc1ccc(NC(=O)CCCCC(=O)Nc2ccc(OC)cc2OC)c(OC)c1 ?
CRFBP-R2 block: 58.6*; DDE Tn6 FP inh: -5.7; CRFBP-R2 agonist: 2.1; DDE Tn7 FP inh: -6.5

Results for Cc1ccc(C(C)(C)C)cc1S(=O)(=O)Nc1nc2ccccc2nc1Cl ?
CRFBP-R2 block: 64.4*; DDE Tn6 FP inh: 0.4; CRFBP-R2 agonist: 11.7; DDE Tn7 FP inh: 2.6

How did O=C(Nc1nnc(S(=O)(=O)N2CCCC2)s1)c1cccc([N+](=O)[O-])c1 do in these assays?
CRFBP-R2 block: 24.0; CRFBP-R2 agonist: -0.3

How did O=C(NCc1ccc(F)c(F)c1)C1CCCN(c2nc3ccccc3o2)C1 (stereo not drawn) do in these assays?
DDE Tn6 FP inh: -10.3; DDE Tn7 FP inh: 0.2

How did O=C(NCCN1CCC(n2c(=O)[nH]c3cc(Cl)ccc32)CC1)c1ccc(F)cc1 do in these assays?
DDE Tn6 FP inh: -1.9; DDE Tn7 FP inh: -5.2

Results for CC(C)(C)OC(=O)N1CCN(c2ccc(CNC(=O)c3ccc(Cl)cc3)cc2)CC1 ?
CRFBP-R2 block: 50.1*; DDE Tn6 FP inh: 10.3; CRFBP-R2 agonist: 1.6; DDE Tn7 FP inh: -0.8

How did Clc1ccc2nc3c4ccccc4cnn3c2c1 do in these assays?
CRFBP-R2 block: -7.2; DDE Tn6 FP inh: 5.0; CRFBP-R2 agonist: -1.1; DDE Tn7 FP inh: 1.9

Results for CCCC(=NCC(=O)O)C1=C(O)C(C(=O)OC)C(C)(C)CC1=O (stereo not drawn) ?
CRFBP-R2 block: 61.2*; DDE Tn6 FP inh: -0.8; CRFBP-R2 agonist: 7.0; DDE Tn7 FP inh: -0.4

Results for CC(C)(C)c1ccc(C(=O)N2CCC(=O)N(C(CO)Cc3ccccc3)CC2)cc1 (stereo not drawn) ?
CRFBP-R2 block: -7.2; DDE Tn6 FP inh: -6.2; CRFBP-R2 agonist: 50.9*; DDE Tn7 FP inh: -3.5

What do the screens show for `Cc1onc(-c2ccccc2)c1C(=O)NNC(=O)c1ccccc1`?
CRFBP-R2 block: 4.0; DDE Tn6 FP inh: 2.8; CRFBP-R2 agonist: -0.3; DDE Tn7 FP inh: 3.9

Results for CC1(C)c2[nH]c3ccccc3c2C[C@@H]2C(=O)N(Cc3ccccc3)C(=O)N21 ?
CRFBP-R2 block: -14.9; DDE Tn6 FP inh: 0.2; CRFBP-R2 agonist: 2.8; DDE Tn7 FP inh: -3.2

What do the screens show for `CN(C)C(=O)COC(=O)[C@H](Cc1ccccc1)NC(=O)c1ccco1`?
CRFBP-R2 block: -41.7; DDE Tn6 FP inh: -1.2; CRFBP-R2 agonist: 106.6*; DDE Tn7 FP inh: -0.3

Results for O=S1(=O)c2ccc(N3CCN(Cc4ccccc4F)CC3)cc2Oc2ccccc2CN1Cc1cn(Cc2ccc(C(F)(F)F)cc2)nn1 ?
DDE Tn6 FP inh: -11.2; DDE Tn7 FP inh: 4.8

What do the screens show for `Cc1onc(-c2ccccc2)c1CNC(=O)CN1C(=O)c2ccccc2C1=O`?
CRFBP-R2 block: 109.0*; DDE Tn6 FP inh: 3.8; CRFBP-R2 agonist: 1.0; DDE Tn7 FP inh: 3.5

Results for O=c1cc(-c2ccc(F)cc2)oc2ccccc12 ?
CRFBP-R2 block: 98.9*; DDE Tn6 FP inh: 2.4; CRFBP-R2 agonist: -1.2; DDE Tn7 FP inh: 0.9

Results for O=C(O)CN1C(=O)C(=O)N(Cc2ccc(C(F)(F)F)cc2)C1=O ?
CRFBP-R2 block: -0.9; DDE Tn6 FP inh: -7.8; CRFBP-R2 agonist: 6.8; DDE Tn7 FP inh: -1.4

How did Cc1ccc(NC(=O)C2=C(c3ccccc3)S(=O)(=O)CCS2(=O)=O)cc1 do in these assays?
CRFBP-R2 block: -51.9; DDE Tn6 FP inh: -3.6; CRFBP-R2 agonist: 54.7*; DDE Tn7 FP inh: 3.4

What do the screens show for `CC1CCc2c(C(=O)Nc3ccccn3)csc2C1` (stereo not drawn)?
CRFBP-R2 block: 57.3*; DDE Tn6 FP inh: -11.1; CRFBP-R2 agonist: -0.9; DDE Tn7 FP inh: -7.3

What do the screens show for `Cc1ccc(/C=N/NC(=O)c2c(-c3ccccc3)noc2C)o1`?
CRFBP-R2 block: 5.2; DDE Tn6 FP inh: 1.6; CRFBP-R2 agonist: -0.8; DDE Tn7 FP inh: 0.8

What do the screens show for `O=C1N/C(=C/c2ccc(N3CCOCC3)o2)C(=O)N1c1ccccc1`?
CRFBP-R2 block: 56.4*; DDE Tn6 FP inh: 3.5; CRFBP-R2 agonist: -0.4; DDE Tn7 FP inh: -2.0

Results for COc1ccc(CN(C(=O)c2cccc(OC)c2)C2CCS(=O)(=O)C2)cc1 (stereo not drawn) ?
CRFBP-R2 block: -6.1; DDE Tn6 FP inh: -3.1; CRFBP-R2 agonist: -1.3; DDE Tn7 FP inh: -5.7

Results for CCCCNC(=O)c1cn(CC)c2ccc(S(=O)(=O)N3CCCCCC3)cc2c1=O ?
CRFBP-R2 block: 59.8*; DDE Tn6 FP inh: 0.4; CRFBP-R2 agonist: 1.6; DDE Tn7 FP inh: 4.9

What do the screens show for `CCc1ccc(C2=CC(c3cc(Br)ccc3F)n3ncnc3N2)cc1` (stereo not drawn)?
CRFBP-R2 block: -10.2; DDE Tn6 FP inh: -4.1; CRFBP-R2 agonist: 53.6*; DDE Tn7 FP inh: -2.3

How did CCN(c1ccccc1)S(=O)(=O)c1ccc(NC(=O)c2ccco2)cc1 do in these assays?
CRFBP-R2 block: 77.1*; DDE Tn6 FP inh: -4.9; CRFBP-R2 agonist: -2.3; DDE Tn7 FP inh: -12.4

How did Cc1ccnc(NC(=O)c2cccc(S(=O)(=O)N3CCN(c4ccccc4)CC3)c2)c1 do in these assays?
CRFBP-R2 block: 3.9; DDE Tn6 FP inh: 9.3; CRFBP-R2 agonist: -0.4; DDE Tn7 FP inh: 3.3
